# Experimental data pooled from the literature.
# Target: Focal adhesion kinase 1 (PTK2, Homo sapiens, UniProt Q05397)
Structure (SMILES),observed,mode,method,concentration,endpoint,result
F[C@@H]1CCN(c2nccc(-c3cnn4ncccc34)n2)C1,cell-free assay,,,1 µM,remaining signal,100%
N#CCCc1ccc2c(c1)-c1[nH]c3ccc([N+](=O)[O-])cc3c1CC(=O)N2,cell-free assay,,,0.5 µM,remaining signal,82.2%
Cc1sc(C(=O)NC2COC2)cc1-n1cc(NC(=O)Nc2c(F)cccc2Cl)cn1,enzyme activity,inhibitor,,10 µM,remaining activity,104%
Nc1ncnc2occ(-c3ccc(NC(=O)Nc4cc(C(F)(F)F)ccc4F)cc3)c12,cell-free assay,inhibitor,,20 µM,remaining signal,0.1%
Cc1ccc(Nc2nccc(N(C)c3ccc4c(C)n(C)nc4c3)n2)cc1S(N)(=O)=O,enzyme activity,inhibitor,,0.3 µM,inhibition,4%
COc1cc(Cl)c(C(=O)N[C@@H](CN[C@H]2CC[C@@H](N)CC2)Cc2ccc(C#N)cc2)cc1-c1ccc(CN[C@H](C)c2ccc(C)cc2)o1,enzyme activity,inhibitor,,1 µM,remaining activity,100%
CC(C)(C)c1nc2c(s1)c1nc(N)ncc1c1ccc(NS(=O)(=O)c3c(F)cccc3F)c(F)c12,enzyme activity,inhibitor,radiometric,1 µM,remaining activity,99%
CNCc1ccccc1-c1csc([C@@H](C)Nc2nc(C)nc3cc(OC)c(OC)cc23)c1,cell-free assay,,competition with immobilised ligand,1 µM,remaining binding,86%
CNC(=O)c1cc(Oc2ccc(NC(=O)Nc3ccc(Cl)c(C(F)(F)F)c3)cc2)ccn1,cell-free assay,,,0.5 µM,remaining signal,102%
CCS(=O)(=O)c1cc2cc(C[C@](O)(CC(C)(C)c3ccc(F)cc3C(N)=O)C(F)(F)F)[nH]c2cn1,cell-free assay,,competition with immobilised ligand,1 µM,remaining binding,97%
CCCOc1ccc(OC)c(F)c1C(=O)c1ccc(C(=O)N[C@@H]2CNC[C@H]2NC(=O)c2ccc3[nH]ncc3c2)cc1,enzyme activity,inhibitor,,10 µM,remaining activity,103%
Cc1cc(NC(=O)c2cccc3cc(-c4cccc5[nH]nc(N)c45)ccc23)ccc1F,enzyme activity,inhibitor,,0.1 µM,activity vs control,98%
O=C(Nc1cnn(-c2csc(C(=O)NC3COC3)c2)c1)Nc1c(F)cccc1Cl,enzyme activity,inhibitor,,5 µM,remaining activity,89%
COc1cc2nccc(Oc3ccc(NC(=O)c4c5n(n(-c6ccc(F)cc6)c4=O)CCCC5)cc3)c2cc1OC,enzyme activity,inhibitor,,0.1 µM,inhibition,-10%
Cc1nccc(COC(=O)N2C[C@@H]3[C@@H](CNC(=O)c4ccc5[nH]nnc5c4)[C@@H]3C2)n1,cell-free assay,,competition with immobilised ligand,1 µM,remaining binding,100%
CS(=O)(=O)Nc1cccc(-c2csc(NC(=O)CSc3nc4nccnc4c(=O)n3CCc3ccccc3)n2)c1,enzyme activity,inhibitor,,10 µM,inhibition,2%
Cc1[nH]c(/C=C2\C(=O)Nc3ccc(F)cc32)c(C)c1C(=O)N[C@H]1CCN(C(=O)N(C)C)C1,enzyme activity,inhibitor,,1 µM,remaining activity,27%
CC/C(=N\NC(=O)NCc1cccc(O)c1)c1ccc(O)c(C)c1O,enzyme activity,inhibitor,,0.1 µM,inhibition,-3.8%
CC(=O)N1CCC(c2ccc(C(=O)NC(=N)N)cc2C(F)(F)F)CC1,cell-free assay,,competition with immobilised ligand,1 µM,remaining binding,100%
CN(c1nccc(-c2cnn3ncccc23)n1)C1CC1,cell-free assay,,,1 µM,remaining signal,100%
O=C1Nc2ccc(Cl)cc2C1=Cc1cc(Cl)c(O)c(Cl)c1,cell-free assay,,,0.5 µM,remaining signal,91.5%
CC1=C(C#N)C(c2ccc3c(c2)c(NC(=O)c2ccccc2C)nn3C)C(C#N)=C(C)N1,cell-free assay,,competition with immobilised ligand,1 µM,remaining binding,94%
Cc1ccc(NC(=O)c2ccc(C)c(C(F)(F)F)c2)cc1C#Cc1nn(C2CCC(O)CC2)c2ncnc(N)c12 (centres unmarked),cell-free assay,,,10 µM,remaining signal,45%
CC(=O)Nc1c(C(C)=O)c(=O)n(C)c2nc(-c3ccc(Cl)cc3Cl)c(-c3ccc(Cl)cc3)cc12,cell-free assay,,competition with immobilised ligand,1 µM,remaining binding,100%
Cc1ccc(C(=O)Nc2ccc(CN3CCN(C)CC3)c(C(F)(F)F)c2)cc1C#Cc1cnc2cccnn12,enzyme activity,inhibitor,,23.5 nM,remaining activity,100%
O=c1nc(-c2ccccn2)sc2ccccc12,binding,,competition with immobilised ligand,1 µM,remaining binding,90%
COc1cc2ncnc(Nc3ccc(Oc4ccccc4)cc3C)c2cc1OC,enzyme activity,inhibitor,,1 µM,inhibition,5%
C[C@H](c1ccnc(Nc2nc3ccc(-c4cc(N(C)C)ncn4)cc3[nH]2)c1)N1CCN(C(=O)CC(F)(F)F)CC1,cell-free assay,,competition with immobilised ligand,0.1 µM,remaining binding,100%
COc1cc(-c2cc(-c3ccc(N4CCNCC4)cc3)cnc2C)cc(OC)c1OC,enzyme activity,inhibitor,,1 µM,inhibition,16%
